Reference: ChEMBL document CHEMBL4616681, “Discovery of 3-Pyridyl Isoindolin-1-one Derivatives as Potent, Selective, and Orally Active Aldosterone Synthase (CYP11B2) Inhibitors” (J Med Chem, 2020)
In brackets after ≈: the same amount, converted by molar mass.

Assays:
[1] = target: Cytochrome P450 2D6 (Homo sapiens, UniProt P10635); assay: Inhibition of CYP2D6 (unknown origin); type: ADME
[2] = target: T1, Cytochrome P450 11B1, mitochondrial (Homo sapiens, UniProt P15538); assay: Inhibition of human CYP11B1 expressed in human renal leiomyoblastoma cells harboring FDXR/FDX using 1-deoxycortisol as substrate by HTRF assay; type: ADME, cell-based
T1 sequence (P15538 whole entry): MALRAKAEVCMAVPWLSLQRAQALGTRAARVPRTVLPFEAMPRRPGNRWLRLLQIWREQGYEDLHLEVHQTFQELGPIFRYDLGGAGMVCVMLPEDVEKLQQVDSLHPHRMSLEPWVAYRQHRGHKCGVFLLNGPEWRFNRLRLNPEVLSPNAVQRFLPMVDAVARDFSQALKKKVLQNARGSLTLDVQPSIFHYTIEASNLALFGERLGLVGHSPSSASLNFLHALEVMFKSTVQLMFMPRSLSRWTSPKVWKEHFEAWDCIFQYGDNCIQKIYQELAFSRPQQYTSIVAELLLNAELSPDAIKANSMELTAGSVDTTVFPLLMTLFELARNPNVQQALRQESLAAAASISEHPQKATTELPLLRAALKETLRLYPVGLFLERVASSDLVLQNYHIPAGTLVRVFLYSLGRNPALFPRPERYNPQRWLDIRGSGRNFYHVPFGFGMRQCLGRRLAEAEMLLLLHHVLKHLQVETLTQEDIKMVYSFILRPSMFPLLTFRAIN
Summary of the method: (§1)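 Cells with endogenous FDXR/FDX and no detectable CYP11B activity, stably transfected (CMV promoter, neomycin selection, G-418 400 µg/mL) with CYP11B1 or CYP11B2 of the named species. Assayed in DMEM/F12 with 2.5% charcoal-treated FCS. Substrate 1 µM 11-deoxycorticosterone (B2) or 11-deoxycortisol (B1), 16 hr. Aldosterone or cortisol in supernatant measured by HTRF. IC50 from 4-parameter MMF fit; selectivity factor is the B1/B2 IC50 ratio.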

[3] = target: Cytochrome P450 3A4 (Homo sapiens, UniProt P08684); assay: Inhibition of CYP3A4 (unknown origin); type: ADME
[4] = target: Cytochrome P450 2C9 (Homo sapiens, UniProt P11712); assay: Inhibition of CYP2C9 (unknown origin); type: ADME
[5] = target: T2, Cytochrome P450 11B2, mitochondrial (Homo sapiens, UniProt P19099); assay: Inhibition of human CYP11B2 expressed in human renal leiomyoblastoma cells harboring FDXR/FDX using 1-deoxycorticosterone as substrate by HTRF assay; type: cell-based; summary of the method: as §1
T2 sequence (P19099 whole entry): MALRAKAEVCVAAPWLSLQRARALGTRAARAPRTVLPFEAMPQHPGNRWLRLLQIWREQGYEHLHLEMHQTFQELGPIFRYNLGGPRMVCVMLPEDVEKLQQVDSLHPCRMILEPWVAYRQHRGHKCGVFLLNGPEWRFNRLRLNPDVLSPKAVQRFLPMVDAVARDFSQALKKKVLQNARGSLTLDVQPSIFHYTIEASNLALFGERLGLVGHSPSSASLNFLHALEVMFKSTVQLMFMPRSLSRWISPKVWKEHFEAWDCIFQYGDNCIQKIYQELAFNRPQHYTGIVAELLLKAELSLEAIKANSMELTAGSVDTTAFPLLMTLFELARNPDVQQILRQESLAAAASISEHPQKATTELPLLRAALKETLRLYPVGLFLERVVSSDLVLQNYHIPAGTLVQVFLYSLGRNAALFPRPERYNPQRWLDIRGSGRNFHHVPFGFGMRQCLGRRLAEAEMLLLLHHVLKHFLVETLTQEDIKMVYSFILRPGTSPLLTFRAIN

[6] = Selectivity ratio of IC50 for human CYP11B1 expressed in human renal leiomyoblastoma cells harboring FDXR/FDX to IC50 for human CYP11B2 expressed in human renal leiomyoblastoma cells harboring FDXR/FDX; type: cell-based; summary of the method: as §1
[7] = Protein binding in cynomolgus monkey plasma assessed as unbound fraction at 1 uM by micro-equilibrium dialysis based LC-MS/MS analysis; type: ADME, cell-free, Macaca fascicularis
Summary of the method: (§2)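 Equilibrium dialysis of pooled rat or cynomolgus plasma against Soerensen buffer pH 7.4, 12–14 kDa cut-off membrane. Compounds tested in cassettes of 2–5 at 1 μM initial total concentration, with diazepam as control. Dialysis 5 hr at 37 °C under 5% CO₂. Unbound percentage by LC/MS-MS.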

[8] = Oral bioavailability in cynomolgus monkey; type: ADME, organism-based, Macaca fascicularis; details: in vivo
[9] = AUC (0 to infinity) in Wister-Han rat at 3 mg/kg, po administered as single dose by LC/MS-MS analysis; type: ADME, organism-based; design: dose 3 mg/kg, route oral, time infinity; details: Wistar-Han, in vivo
Summary of the method: (§3)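 Male Wistar-Han rats, single dose. IV 1 mg/kg, compound at 0.5 mg/mL in NMP:saline 30/70 (v/v). Oral 3 mg/kg, 0.25 mg/mL in 2% Klucel with 0.1% Polysorbate 80. Three rats per time point. Heparinized blood taken at eight (iv) or seven (po) time points, plasma stored at -20 °C. Plasma levels by LC/MS-MS. Non-compartmental analysis.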

[10] = Dose normalized AUC in Wister-Han rat at 1 mg/kg, iv or 3 mg/kg, po administered as single dose by LC/MS-MS analysis; type: ADME, organism-based; details: in vivo; summary of the method: as §3
[11] = Dose normalized AUC in cynomolgus monkey; type: ADME, Macaca fascicularis; details: in vivo
[12] = Protein binding in rat plasma assessed as unbound fraction at 1 uM by micro-equilibrium dialysis based LC-MS/MS analysis; type: ADME, cell-free; summary of the method: as §2
[13] = Oral bioavailability in Wister-Han rat at 3 mg/kg administered as single dose by LC/MS-MS analysis; type: ADME, organism-based; details: Wistar-Han, in vivo; summary of the method: as §3
[14] = Intrinsic clearance in rat liver microsomes preincubated for 10 mins followed by NADPH regenerating system addition and measured up to 30 mins by LC/MS-MS analysis; type: ADME, Microsome
Summary of the method: (§4)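 Liver microsomes at 0.5 mg protein/mL in 100 mM potassium phosphate, pH 7.4. Compound preincubated 10 min at 37 °C. Intrinsic clearance scaled using the well-stirred liver model.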

[15] = Solubility of the compound in phosphate buffer at pH 6.5 shaken for 2 hrs followed by overnight incubation; type: physicochemical
Summary of the method: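 Lyophilisation solubility assay run in duplicate from 10 mM DMSO stock. DMSO evaporated and residue redissolved in 0.05 M phosphate, pH 6.5. Stirred 1 hr, shaken 2 hr, left overnight, then filtered. Filtrate and a 1/10 dilution analysed by HPLC-UV against a four-point calibration.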

[16] = Permeability of the compound measured at 18 hrs by PAMPA; type: ADME; details: read-out: permeability
Summary of the method: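 PAMPA sandwich format. Donor: compound diluted to 150 μM (DMSO <2%) in 0.05 M MOPSO pH 6.5 with 0.5% glycocholic acid. Acceptor: 0.05 M MOPSO pH 6.5. Membrane of 10% egg lecithin with 0.5% cholesterol in dodecane. Donor measured at start; acceptor and donor measured at ~18 hr.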

[17] = Plasma clearance in iv dosed cynomolgus monkey; type: ADME, organism-based, Macaca fascicularis
[18] = Intrinsic clearance in cynomolgus monkey hepatocytes; type: ADME, cell-based, Macaca fascicularis, Hepatocyte; details: read-out: CLH
[19] = Plasma clearance in Wister-Han rat at 1 mg/kg, iv administered as single dose by LC/MS-MS analysis; type: ADME, organism-based; details: Wistar-Han; summary of the method: as §3
[20] = Intrinsic clearance in rat hepatocytes; type: ADME, cell-based, Hepatocyte; details: read-out: CLH
[21] = Inhibition of cynomolgus monkey CYP11B2 expressed in human G401 cells using 1-deoxycorticosterone as substrate by HTRF assay; type: cell-based, Macaca fascicularis; details: g-401; summary of the method: as §1
[22] = Selectivity ratio of IC50 for cynomolgus monkey CYP11B1 expressed in human G401 cells to IC50 for cynomolgus monkey CYP11B2 expressed in human G401 cells; type: cell-based; summary of the method: as §1
[23] = Intrinsic clearance in human liver microsomes preincubated for 10 mins followed by NADPH regenerating system addition and measured up to 30 mins by LC/MS-MS analysis; type: ADME, Microsome; details: read-out: CLH; summary of the method: as §4
[24] = Intrinsic clearance in mouse liver microsomes preincubated for 10 mins followed by NADPH regenerating system addition and measured up to 30 mins by LC/MS-MS analysis; type: ADME, Microsome; summary of the method: as §4
[25] = Octanol-water distribution coefficient, log D of the compound by carrier-mediated distribution system; type: physicochemical

Sequence of Cytochrome P450 2C9 (P11712 whole entry): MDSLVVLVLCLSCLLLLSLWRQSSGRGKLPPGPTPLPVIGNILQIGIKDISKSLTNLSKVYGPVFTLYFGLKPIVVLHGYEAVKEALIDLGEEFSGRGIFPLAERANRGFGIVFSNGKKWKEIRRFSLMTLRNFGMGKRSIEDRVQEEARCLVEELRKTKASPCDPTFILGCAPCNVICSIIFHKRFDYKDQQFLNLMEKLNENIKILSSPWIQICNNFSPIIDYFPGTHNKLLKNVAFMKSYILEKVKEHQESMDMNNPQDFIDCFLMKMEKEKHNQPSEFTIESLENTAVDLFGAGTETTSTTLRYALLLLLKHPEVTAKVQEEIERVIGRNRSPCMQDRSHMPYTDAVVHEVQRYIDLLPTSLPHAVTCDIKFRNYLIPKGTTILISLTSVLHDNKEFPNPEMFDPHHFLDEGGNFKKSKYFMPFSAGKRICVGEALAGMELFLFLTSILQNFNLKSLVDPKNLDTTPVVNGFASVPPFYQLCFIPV
Sequence of Cytochrome P450 3A4 (P08684 whole entry): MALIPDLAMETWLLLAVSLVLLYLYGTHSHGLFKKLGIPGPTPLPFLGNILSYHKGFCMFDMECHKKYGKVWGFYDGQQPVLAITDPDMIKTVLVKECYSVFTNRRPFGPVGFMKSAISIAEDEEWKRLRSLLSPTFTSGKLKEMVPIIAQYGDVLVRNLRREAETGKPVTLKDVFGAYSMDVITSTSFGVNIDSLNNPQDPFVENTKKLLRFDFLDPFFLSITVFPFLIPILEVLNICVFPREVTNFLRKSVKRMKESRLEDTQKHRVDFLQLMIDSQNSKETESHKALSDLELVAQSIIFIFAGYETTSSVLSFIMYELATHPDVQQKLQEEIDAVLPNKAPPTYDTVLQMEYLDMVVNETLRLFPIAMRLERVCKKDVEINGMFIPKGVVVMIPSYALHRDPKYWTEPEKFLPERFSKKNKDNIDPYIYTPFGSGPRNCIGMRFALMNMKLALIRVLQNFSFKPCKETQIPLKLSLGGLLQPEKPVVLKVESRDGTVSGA
Sequence of Cytochrome P450 2D6 (P10635 whole entry): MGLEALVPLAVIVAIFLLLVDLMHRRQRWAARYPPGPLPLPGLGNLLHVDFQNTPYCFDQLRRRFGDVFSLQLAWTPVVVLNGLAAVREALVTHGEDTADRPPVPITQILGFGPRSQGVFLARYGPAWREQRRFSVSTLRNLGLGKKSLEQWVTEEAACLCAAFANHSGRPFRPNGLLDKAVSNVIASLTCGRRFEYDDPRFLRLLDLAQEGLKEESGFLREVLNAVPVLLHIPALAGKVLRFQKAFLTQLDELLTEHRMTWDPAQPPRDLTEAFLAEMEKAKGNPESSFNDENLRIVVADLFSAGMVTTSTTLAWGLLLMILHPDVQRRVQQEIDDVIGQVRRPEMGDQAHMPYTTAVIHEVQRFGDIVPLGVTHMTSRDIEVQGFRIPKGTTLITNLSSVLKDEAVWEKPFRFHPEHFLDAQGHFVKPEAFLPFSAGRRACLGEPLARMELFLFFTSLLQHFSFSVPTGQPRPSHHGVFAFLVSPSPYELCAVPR

IC50 [2] | IC50 [5] | predicted hepatic clearance (CLH) [14] | IC50 [21] | predicted hepatic clearance [23] | SMILES | Ratio IC50 [6] | Ratio IC50 [22] | also measured
> 10000 nM | 1540 nM | – | – | – | CC1(C)CN(c2cccnc2)C(=O)c2ccc(Cl)cc21 | > 7 | – | IC50 [1]: > 50000 nM; IC50 [3]: > 50000 nM; IC50 [4]: > 50000 nM
– | 2 nM | 6.4 mL/min/kg | – | – | Cn1cc(C(=O)N2CC3(C2)CN(c2cncc(N4C(=O)c5ccc(Cl)cc5C4(C)C)c2)C3)cn1 | 5680 | – | fraction unbound at 1 µM [7]: 0.036; bioavailability [8]: 37%; AUC(0-inf) [9]: 5660 ng·h/mL; AUC/dose [10]: 1889 kg·ng·h/mL/mg; AUC/dose [11]: 3111 kg·ng·h/mL/mg; fraction unbound at 1 µM [12]: 0.066; bioavailability [13]: 69%; solubility at 2 h [15]: 44 µg/mL (≈ 92.2 µM); Papp at 18 h [16]: 3.63 ×10⁻⁶ cm/s; clearance [17]: 2.1 mL/min/kg; CLint scaled [18]: < 3 mL/min/kg; clearance [19]: 6.4 mL/min/kg; CLint scaled [20]: < 4.4 mL/min/kg
– | 16 nM | 0.87 mL/min/kg | 1 nM | – | CCS(=O)(=O)N1CC2(CN(c3cncc(N4C(=O)c5ccc(Cl)cc5C4(C)C)c3)C2)C1 | 855 | 19700 | –
> 10000 nM | 761 nM | – | – | – | CC1Cc2cc(Cl)ccc2C(=O)N1c1cccnc1 (stereo not drawn) | > 13 | – | IC50 [1]: > 50000 nM; IC50 [3]: > 50000 nM; IC50 [4]: > 50000 nM
5150 nM | 76 nM | < 20.2 mL/min/kg | – | < 3.5 mL/min/kg | CS(=O)(=O)N[C@@H]1CCCc2c1cncc2N1CCc2cc(Cl)ccc2C1=O | 68 | – | –
5000 nM | 61 nM | – | – | < 3.5 mL/min/kg | O=C1c2ccc(Cl)cc2CCN1c1cccnc1 | 82 | – | predicted hepatic clearance (CLH) [24]: < 20.2 mL/min/kg; logD [25]: 2.25
– | 9 nM | 17.7 mL/min/kg | 3 nM | – | CC(=O)N1CCN(c2cncc(N3C(=O)c4ccc(Cl)cc4C3(C)C)c2)CC1 | 80 | 236 | –
3920 nM | 54 nM | < 20.2 mL/min/kg | – | 4.3 mL/min/kg | CC(=O)N[C@@H]1CCCc2c1cncc2N1CCc2cc(Cl)ccc2C1=O | 73 | – | –
– | 5 nM | – | 0.5 nM | – | CC1(C)c2cc(Cl)ccc2C(=O)N1c1cncc(OC2CN(C(=O)c3ncccc3Cl)C2)c1 | 174 | 1120 | AUC(0-inf) [9]: 10800 ng·h/mL; bioavailability [13]: 58%; solubility at 2 h [15]: 20 µg/mL (≈ 41.4 µM); Papp at 18 h [16]: 3.32 ×10⁻⁶ cm/s; clearance [19]: 3.1 mL/min/kg
